We go through nine compounds from ChEMBL document CHEMBL3244294, “Dehydrative metabolites of 1-(3-chlorophenyl)-1methyl-2-phenyl-2-(2-pyridine)ethanol as potential hypocholesteremic agents” (J Med Chem, 1978).

Molecules are shown by their SMILES. Where only a bound is given, the exact number is not on record here.

Data set [1] relates to Serum. Kind of data set: Drug recovery in pentane extract of Sprague-Dawley rat serum treated with 1-(3-Chlorophenyl)-1-methyl-2-phenyl-2-(2-pyridine)ethanol at 25 mg/kg, ip by RP-HPLC analysis. Also noted: dose 25 mg/kg, route intraperitoneal. In kind it is ADME, organism-based. As to conditions: in vivo.
Data set [2] has as its system Rattus norvegicus. As to the kind of experiment: Hypocholesteremic activity in Sprague-Dawley rat assessed as reduction in serum cholesterol level at 25 mg/kg for 7 days relative to control. In kind it is functional. Also noted: scale not given: the % may be the effect or the level left. In outline: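 Male rats (200 g) were dosed at 25 mg/kg for 7 days, with dosing starting at 1 p.m. Sera were taken 24 h after the final dose, and serum cholesterol was determined by the method of Block et al. Results are reported as mean ± standard deviation and compared with controls by two-tailed Student's t test.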

In data set [3] the test system is Rattus norvegicus. Kind of data set: Estrogenicity in Sprague-Dawley rat assessed as uterus weight measured per gram of body weight at 25 mg/kg, po for 7 days in presence of 17-beta estradiol (reference value: 0.01 +/- 0.02 mg). It counts as ADME, organism-based. On the set-up: dose 25 mg/kg, route oral. Particulars: in vivo, 168 h. In outline: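 From 7 days later they were dosed orally by intubation with aqueous suspensions (25 mg/kg) for 7 consecutive days. On day 8 uteri were blotted free of fluid and weighed, expressed as mg/g body weight ×100. A standard curve came from sc 17β-estradiol in peanut oil, giving µg estradiol equivalent to 25 mg compound.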

The subject of data set [4] is Serum. Kind of data set: Drug recovery in Sprague-Dawley rat serum treated with 1-(3-Chlorophenyl)-1-methyl-2-phenyl-2-(2-pyridine)ethanol at 25 mg/kg, ip after 10 hrs by RP-HPLC analysis. In kind it is ADME, organism-based. Also noted: dose 25 mg/kg, route intraperitoneal. Particulars: in vivo. In short, it runs like this:
(§1)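 Rats received 25 mg/kg ³H-labelled parent (tritium in 2-phenyl ring) by ip injection as an aqueous 0.26% Tween 80 suspension. Serum was taken by cardiac puncture at 2, 10 or 72 h (three rats), separated at 1700g for 30 min and deproteinized with methanol. The residue was analysed by C-18 reverse-phase HPLC. Values are percent of total recovered HPLC radioactivity.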

Data set [5] deals with Serum. Kind of data set: Drug recovery in Sprague-Dawley rat serum treated with 1-(3-Chlorophenyl)-1-methyl-2-phenyl-2-(2-pyridine)ethanol at 25 mg/kg, ip after 72 hrs by RP-HPLC analysis. It counts as ADME, organism-based. As to conditions: in vivo. Also noted: dose 25 mg/kg, route intraperitoneal. In short, it runs like this:
as §1

Data set [6] concerns Serum. As to the kind of experiment: Drug recovery in hydrolyzed fraction of Sprague-Dawley rat serum treated with 1-(3-Chlorophenyl)-1-methyl-2-phenyl-2-(2-pyridine)ethanol at 25 mg/kg, ip after 72 hrs by RP-HPLC analysis. It counts as ADME, organism-based. Also noted: dose 25 mg/kg, route intraperitoneal. As to conditions: in vivo. In short, it runs like this:
(§2)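 ³H-labelled parent was given at 25 mg/kg ip in aqueous 0.26% Tween 80, and serum was collected by cardiac puncture at 72 h. Part of the serum was hydrolysed for 48 h with aryl sulfatase and glucuronidase, then deproteinized with methanol. The residue was run on C-18 reverse-phase HPLC. Values are percent of total recovered HPLC radioactivity.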

Data set [7] is described as follows: Drug recovery in sephadex G-10 chromatographic fraction of Sprague-Dawley rat urine treated with 1-(3-Chlorophenyl)-1-methyl-2-phenyl-2-(2-pyridine)ethanol at 25 mg/kg, ip by RP-HPLC analysis. It counts as ADME, organism-based. Also noted: dose 25 mg/kg, route intraperitoneal. As to conditions: in vivo. In outline: (§3)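 One rat was dosed ip at 25 mg/kg with ³H-labelled parent in aqueous 0.26% Tween 80, and urine was collected over 72 h. Urine was either pentane-extracted or fractionated on Sephadex G-10; fraction III was the radioactive eluate free of appreciable urine constituents. Fractions were analysed by C-18 reverse-phase HPLC as percent of total recovered radioactivity.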

The test system of data set [8] is Serum. As to the kind of experiment: Drug recovery in Sprague-Dawley rat serum treated with 1-(3-Chlorophenyl)-1-methyl-2-phenyl-2-(2-pyridine)ethanol at 25 mg/kg, ip after 2 hrs by RP-HPLC analysis. It counts as ADME, organism-based. On the set-up: dose 25 mg/kg, route intraperitoneal. As to conditions: in vivo. In short, it runs like this:
as §1

The subject of data set [9] is Serum. Kind of data set: Drug recovery in hydrolyzed fraction of Sprague-Dawley rat serum at 25 mg/kg, ip after 72 hrs by RP-HPLC analysis. As to conditions: in vivo. It counts as ADME, organism-based. Also noted: dose 25 mg/kg, route intraperitoneal. In outline: as §2
The subject of data set [10] is Serum. Kind of data set: Drug recovery in Sprague-Dawley rat serum at 25 mg/kg, ip after 2 hrs by RP-HPLC analysis. It counts as ADME, organism-based. Also noted: dose 25 mg/kg, route intraperitoneal. Particulars: in vivo. In outline:
as §1

Data set [11] has as its system Serum. As to the kind of experiment: Drug recovery in Sprague-Dawley rat serum at 25 mg/kg, ip after 10 hrs by RP-HPLC analysis. As to conditions: in vivo. On the set-up: dose 25 mg/kg, route intraperitoneal. It counts as ADME, organism-based. In short, it runs like this: as §1
Data set [12] concerns Serum. As to the kind of experiment: Drug recovery in Sprague-Dawley rat serum at 25 mg/kg, ip after 72 hrs by RP-HPLC analysis. Also noted: dose 25 mg/kg, route intraperitoneal. Particulars: in vivo. It counts as ADME, organism-based. In short, it runs like this: as §1
A short description of data set [13]: Drug recovery in pentane extract of Sprague-Dawley rat urine at 25 mg/kg, ip by RP-HPLC analysis. In kind it is ADME, organism-based. Also noted: dose 25 mg/kg, route intraperitoneal. Particulars: read-out: Drug recovery. In short, it runs like this:
as §3

A short description of data set [14]: Drug recovery in sephadex G-10 chromatographic fraction of Sprague-Dawley rat urine at 25 mg/kg, ip by RP-HPLC analysis. In kind it is ADME, organism-based. Also noted: dose 25 mg/kg, route intraperitoneal. Particulars: read-out: Drug recovery. In outline:
as §3

`C/C(=C(\c1ccccc1)c1ccccn1)c1cccc(Cl)c1` yielded a Drug recovery in the data set with Serum [1] of 0.1%. Besides, the values for the Activity in the data set with Rattus norvegicus [2] and in the data set on Rattus norvegicus [3] were 62.8% and 0.92 µg, respectively.

Consider `c1ccc(Cc2ccccn2)cc1`, for which the Drug recovery in the data set with Serum [4] is reported as 2.4%; in the data set with Serum [5], 2.2%; in the data set on Serum [6], 1.2%; in [7], 0.2%; in the data set on Serum [8] it was 4.7%.

Turning to `C=C(c1cccc(Cl)c1)C(c1ccccc1)c1ccccn1` (stereo not given), in the data set with Rattus norvegicus [2], the Activity turned out to be 10.1%.

For `CC(O)(c1cccc(Cl)c1)C(c1ccc(O)cc1)c1ccccn1` (stereo not given), the Activity was 43.5% in the data set on Rattus norvegicus [2] and 0.92 µg with Rattus norvegicus [3].

Consider `C/C(=C(/c1ccc(O)cc1)c1ccccn1)c1cccc(Cl)c1`, for which the Drug recovery is given as 0.9% in the data set on Serum [4], 1.1% in the data set on Serum [5], 0.4% in the data set with Serum [6] and 3.3% in data set [7]. Also, the Activity in the data set with Rattus norvegicus [2] was 38.1%; with Rattus norvegicus [3] it was 0.03 µg.

In the case of `C=C(c1cccc(Cl)c1)C(c1ccc(O)cc1)c1ccccn1` (stereo not given), in the data set with Rattus norvegicus [2], the Activity is on record as 4%.

Turning to `C/C(=C(\c1ccc(O)cc1)c1ccccn1)c1cccc(Cl)c1`, the Drug recovery is reported as 0.3% in the data set on Serum [4], 0.2% with Serum [5], 0.3% in the data set with Serum [6] and 0.4% in data set [7]. Besides, the results for the Activity with Rattus norvegicus [2] and with Rattus norvegicus [3] were 30.5% and 0.02 µg, respectively.

The compound `C/C(=C(/c1ccccc1)c1ccccn1)c1cccc(Cl)c1` displayed a Drug recovery with Serum [1] of 0.1%. For the same compound, the Activity with Rattus norvegicus [2] stood at 36.1%; in the data set with Rattus norvegicus [3], 0.22 µg.

Turning to `CC(O)(c1cccc(Cl)c1)C(c1ccccc1)c1ccccn1` (stereo not given), the Drug recovery with Serum [9] turned out to be 1.2%; in the data set on Serum [10], 22%; in the data set on Serum [11], 0.9%; in the data set on Serum [12], 1.2%. Besides, the dose excreted was 1.6% in [13] and < 0.1% in data set [14]. Further, the Activity was found to be 49.5% in the data set with Rattus norvegicus [2] and 0.49 µg with Rattus norvegicus [3].
